TbHK1 inh: T. brucei hexokinase 1 inhibition; recombinant TbHK1, G6PDH-coupled NADH A340; inhibition, % at 10 µM; hit rate 0.11% among 220,000; AID 1430;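 active = inhibition of 50% or more in the single-dose primary screen; inactive = inhibition below 50%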
14-3-3 Bad inh: disrupts binding of bovine 14-3-3 zeta to phospho-Bad peptide; P63103; TR-FRET 14-3-3zeta/Dy647-pBad peptide displacement, 1 h; inhibition, % at 21.7 µM; hit rate 0.71% among 220,000; AID 781;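 active = inhibition above about 70%, limit read from the data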;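 also: 0% = full 14-3-3 plus peptide FRET controls and 100% = background without 14-3-3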
Target sequence (P63103 whole entry, looked up): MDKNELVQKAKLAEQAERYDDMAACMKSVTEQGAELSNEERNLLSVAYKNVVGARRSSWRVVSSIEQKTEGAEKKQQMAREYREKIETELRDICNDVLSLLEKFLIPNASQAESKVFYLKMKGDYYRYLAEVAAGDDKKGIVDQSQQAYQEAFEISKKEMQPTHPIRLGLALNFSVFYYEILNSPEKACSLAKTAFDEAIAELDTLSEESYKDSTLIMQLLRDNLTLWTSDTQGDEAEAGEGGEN
Wee1 stabilizer: inhibitors of human Wee1 degradation; reporter increase, % at 5 µM; P30291; HeLa Luc-Wee1K328M stability, luciferase luminescence; 100% = proteasome inhibitor MG132 effect; AID 1321; hit rate 1.2% among 220,000;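 active = activation above the mean of all tested compounds plus 3 SD, set per screening run, cut at about 8.8% in these data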;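 also: cells exposed to compound for 20 h before luminescence read; 0% = DMSO alone and 100% = MG132 at 30 µM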
MDM2 E3 inh: blocks human Mdm2 ubiquitin ligase activity; Q00987; cell-based MDM2 ubiquitination luciferase reporter, 2 h; 0 = plate control, 100 = twice control, blank-subtracted; signal enhancement, % at 5 µM; hit rate 0.11% among 210,000;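 active = signal enhancement of 30% or more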;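 also: luminescence tracks abundance of the self-degrading MDM2-luciferase fusion protein; higher signal means inhibition of MDM2 E3 ligase activity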
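System: stable MDM2–luciferase fusion reporter cells / Input: 2000 cells seeded into each well / Schedule: 4 h settle plus 2 h compound, 37 °C / Compound: single-point 5 µM / Buffer or medium: cells held in DMEM / Benchmarks: control and blank well means / Evaluation: percent signal gain over controls, blank-subtracted / Measured by: luciferase luminescence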
Hck Nef HTS: human Hck-Nef kinase inhibition | P08631 | Recombinant Hck-YEEI plus Nef, Z-Lyte FRET kinase assay | inhibition, % at 20 µM | hit rate 0.68% among 220,000 | AID 463187;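 active = Hck-Nef kinase inhibition above about 50%, limit read from the data; inactive = inhibition below that limit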;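 also: 0% = DMSO with Hck plus Nef and 100% = Hck alone without Nef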
Wee1 stab conf: human Wee1 degradation inhibition, confirmation | shares compounds with Wee1 stabilizer | HeLa Luc-Wee1K328M degradation, luminescence; vehicle 0%, proteasome-blocked wells 100% | activation, % at 5 µM | hit rate 4% among 1,100; in the data active = activation above about 8.9%
Numbers without * were called inactive; . = not tested or not shown. An excerpt weighted towards active compounds, which were near 2.7% of everything screened.

SMILES	TbHK1 inh	14-3-3 Bad inh	Wee1 stabilizer	MDM2 E3 inh	Hck Nef HTS	Wee1 stab conf
Cc1ccc(C(=O)N/C(=C\c2cccs2)C(=O)NCc2ccncc2)cc1	-10.1	6.2	3.7	2.4	0.5	.
O=c1cc(-c2ccccc2)c2cc(Cl)c(O)c(CN3CCOCC3)c2o1	-18.6	-2.6	0.6	-29.9	-24.2	.
O=C(/C=N\O)NCCCNCc1ccccc1	-4.5	-5.9	15.7*	-21.0	-1.1	0.8
COc1ccc(CNC(=O)C(NC(C)=O)C(=O)Nc2ccc(C(C)C)cc2)cc1 (stereo not given)	-3.2	-1.2	-3.3	-11.6	21.7	.
C(=C\c1nnc2c3ccccc3ncn12)/c1ccccc1	31.6	-7.2	12.2*	-33.8	1.6	8.2
Cc1ccc(C(=O)Nc2cccc(C(F)(F)F)c2)cc1NC(=O)c1nccn1C	-11.2	18.8	.	4.1	40.1	.
COc1ccc(N(CC(=O)Nc2c(C)n(C)n(-c3ccccc3)c2=O)S(=O)(=O)c2ccc(F)cc2)cc1	1.1	-5.1	13.2*	-7.3	2.6	-0.4
O=C(N=Nc1c(O)[nH]c2ccc(Br)cc12)c1ccccc1-n1cccc1	-28.2	-1.6	11.8*	-11.0	5.6	21.1*
Oc1oc(-c2ccco2)nc1C=Nc1cccc(Cl)c1	-5.0	-41.6	2.0	-18.1	-20.6	.
Nc1cccc(C2=Nc3cccc4cccc(c34)N2)c1	-5.0	-7.9	11.8*	-15.6	4.6	0.5
O=C(N/N=C/c1cc(Br)c(O)c(Br)c1)c1cccc(C(F)(F)F)c1	-35.5	-8.1	12.2*	-2.1	1.5	1.6
COC(=O)c1ccc(C(=O)OC)c(NC(=O)CN(C)Cc2ccccc2)c1	-15.0	1.0	0.1	-9.3	4.0	.
Cc1cc(-c2nnc(-c3cccc(Cl)c3)o2)no1	-2.8	-3.8	18.3*	-18.8	3.0	2.5
Cc1ccc2nc(CSc3nc(C)ccc3C#N)[nH]c2c1	-17.3	42.1	4.5	-9.2	2.6	.
CCOC(=O)N1CCN(C(=O)CCCCn2c(=S)[nH]c3ccsc3c2=O)CC1	0.1	-4.8	13.1*	-1.1	24.6	1.1
CCN=C(NCC)SC1CC(=O)N(c2ccc(OCC)cc2)C1=O (stereo not given)	-4.7	-0.4	15.9*	-6.7	5.2	6.5
N/C(=N\OC(=O)c1ccc2c(c1)OCO2)c1ccncc1	-4.1	-3.7	1.2	-13.4	-5.8	.
COc1ccc(NC(=O)COc2ccc(C(=O)NC3CCCc4ccccc43)cc2OC)cc1 (stereo not given)	0.8	-8.3	15.6*	-5.4	1.9	2.6
Cc1ccc(C(=O)NCC(=O)O)o1	2.8	-19.3	-0.4	1.6	16.7	.
CCOCCCNS(=O)(=O)c1ccc(NC(=O)N2c3ccccc3Sc3ccccc32)cc1	-7.1	-5.5	-2.2	-1.1	1.2	.
COc1cc(C2Oc3ccccc3C=C2[N+](=O)[O-])cc(OC)c1OC (stereo not given)	-10.7	2.2	0.1	-7.4	12.6	.
CC1(C)Cc2c(C#N)c(NCCO)nc(-c3ccco3)c2CO1	-13.2	-1.7	18.2*	0.8	33.3	1.1
COc1ccc(CCNC(=S)NCc2ccc(Cl)c(Cl)c2)cc1OC	-1.8	-12.8	0.2	-5.4	-13.7	.
COc1ccc(C(=O)N2CCN(C(=O)Cc3ccccc3)CC2)cc1	5.9	5.3	-0.7	.	-8.5	.
COc1ccc(C(=O)Nc2cccc(C)c2)cc1	6.1	1.5	11.9*	-10.8	-1.9	0.1
SMILES	TbHK1 inh	14-3-3 Bad inh	Wee1 stabilizer	MDM2 E3 inh	Hck Nef HTS	Wee1 stab conf
O=C1CC(c2ccccc2)CC(O)=C1C=NCc1ccccc1 (stereo not given)	-5.5	-2.7	-2.0	-5.1	-1.6	.
CC(=O)Nc1ccc2nc3ccccc3nc2c1	-7.8	-1.4	23.7*	-4.7	-28.0	-0.5
COCCCNC(=O)Nc1ccc(Br)cc1Cl	1.9	6.9	11.2*	-1.6	-2.5	4.1
Cc1c(NC(=S)NC(C)(C)C)c(=O)n(-c2ccccc2)n1C	-1.5	-14.3	13.7*	2.8	24.2	-1.6
CC1(C)CC2CC(C)(CN2C(=O)COC(=O)c2cc(Cl)cc(Cl)c2N)C1 (stereo not given)	-6.3	3.7	-0.4	-5.4	1.8	.
Cc1cccc(N2CN(Cc3ccco3)CNC2=S)c1C	3.1	-4.5	-0.9	-7.2	1.0	.
CSc1ccccc1C(=O)NC1CCCCCC1	1.0	3.1	14.2*	-23.4	2.5	2.0
O=C(NN1C(=O)/C(=C/C=C/c2ccccc2)SC1=S)c1ccncc1	-3.7	-14.1	-2.5	2.8	27.8	.
NC(=O)COc1ccc2oc(-c3ccccc3)cc(=O)c2c1	0.3	13.1	13.7*	-90.0	19.6	3.5
CCCc1cc(=O)[nH]c(SCC(=O)NN(c2ccccc2)c2ccccc2)n1	-3.1	-1.5	-1.2	-16.2	-6.6	.
Cc1cccc(-n2c(SCC(=O)O)nc3sc4c(c3c2=O)CCC4)c1	-34.1	-13.1	13.1*	5.0	16.6	-0.3
COc1ccc(-c2cc(=O)oc3c(C)c(O)c(CN(C)C)cc23)cc1	-8.6	2.7	0.3	-20.3	6.3	.
CCN=C(NCC)SC1CC(=O)N(c2ccccc2)C1=O (stereo not given)	-9.5	-3.5	-1.2	-10.3	0.2	.
Cc1c(O)c(CN2CCCCC2)cc2c3c(c(=O)oc12)CCC3	-22.2	-1.4	-1.2	5.9	8.7	.
O=C(Nc1cccc(Br)c1)c1ccc(OC2CSC2)cc1	0.5	-16.8	14.3*	-2.0	22.0	0.9
COc1ccc(CNC(=O)C(=O)NCC2OCCN2S(=O)(=O)c2cccs2)cc1 (stereo not given)	-3.9	-2.5	-1.2	.	0.2	.
N=C(N)N=Nc1c(O)[nH]c2ccc(Br)cc12	-27.2	-6.9	0.5	-30.2	5.1	.
Cc1ccc2c(CSc3nnc(C4CC4)n3N)cc(=O)oc2c1C	-17.8	-7.1	11.5*	-7.2	1.8	1.7
CCOC(=O)CN(C(=O)COc1ccc2c(C)cc(=O)oc2c1)c1ccc(OCC)cc1	-4.3	-7.5	13.0*	.	-3.5	1.1
O=S(=O)(c1ccc(S(=O)(=O)N(Cc2ccco2)Cc2ccccc2Cl)cc1)N1CCCC1	4.7	6.3	26.9*	-9.7	-1.3	2.0
NCCOc1ccccc1OCCN	-6.7	0.2	12.2*	-11.9	-2.5	-0.5
CCCNC(=O)c1ccc2c(c1)CCN2S(C)(=O)=O	1.0	-11.7	3.3	-14.1	3.1	.
COCCCNC(=O)Nc1ccc(F)cc1F	2.7	3.0	-1.6	1.1	-7.6	.

Compound activity (PubChem)
